Results taken from PMC10213863 (Cell Reports Medicine, 2023).
Read-outs that look alike come from different tables or passages of the source.

Assays:
[1] = tested on: SLE immune-complex-driven IFN-α response in PBMCs; assay: IFN-α release from PBMCs stimulated with SLE patient sera immune complexes; format: cell-based, human
[2] = tested on: ssRNA driven IFN transcripts in human PBMCs; assay: ISG expression in human PBMCs stimulated with ssRNA; format: cell-based; settings: HCQ vs MHV370
Method in brief: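 PBMCs were pre-incubated 30 min with test compound or HCQ, then stimulated with ssRNA at doses from earlier work. RNA was extracted, and ISG transcripts were quantified by qRT-PCR with the 2−ΔΔCt method against 18S rRNA, using biological replicates. Each ISG's induction was normalized to 100% to give a panel signature.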

[3] = tested on: immune-complex stimulated ISG panel in PBMCs; assay: Five-gene ISG panel in PBMCs stimulated with SLE immune complexes; format: cell-based, human; settings: HCQ 1 μM
Method in brief: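 PBMCs were pre-treated 30 min with test compound, HCQ or 0.1% DMSO, then stimulated 20 h with SLE serum pre-complexed with U-937 necrotic extract. RNA was extracted and ISGs quantified by qRT-PCR with the 2−ΔΔCt method against 18S rRNA, using biological replicates. Global ISG induction was derived by normalizing each ISG's relative induction to 100%.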

[4] = tested on: IFN-α accelerated NZB/W F1 model; settings: cited from earlier work
SLE patients [5] = settings: cited from earlier work
SLE patients [6] = settings: BLISS trial, cited from earlier work

**Q.** Which “inhibition of immune-complex-driven IFN-α responses by serum category” value ([1]; HCQ 1 μM (matched steady-state blood exposure of SLE patients), PBMCs) does the source give for `CCN(CCO)CCCC(C)Nc1ccnc2cc(Cl)ccc12` (stereo not drawn) [HCQ, hydroxychloroquine, reference compound] here?
**A.** strongest inhibition of IFN-α responses elicited by dsDNA immune complexes

**Q.** What about the “fold lower potency than MHV370, immune-complex-induced IFN-α” value ([1]; HCQ vs MHV370) of the same molecule?
**A.** approximately 1,000 fold

**Q.** And the “fold less potent antagonist of ISG expression than MHV370” value [2]?
**A.** 3,300 fold

**Q.** What about the “expression of a five-panel ISG signature” value [3] of the same molecule?
**A.** only mildly effective

**Q.** Which “efficacy in IFN-α accelerated NZB/W F1 model” value [4] does the source give for `N#Cc1ccc(N2C[C@H](N)C[C@H](C(F)(F)F)C2)c2cccnc12` [M5049] here?
**A.** showed efficacy

**Q.** What does the source list for “anifrolumab: antibody drug which interferes with type I IFN signaling”?
**A.** herpes virus infections in treated patients (SLE patients [5]): increased; predefined endpoint in phase 3 studies (SLE patients [5]; one of two phase 3 studies): failed to reach its predefined endpoint

**Q.** Which “SRI (SLE responder index) response rate above placebo” value (SLE patients [6]; 1 mg/kg) does the source give for “belimumab: antibody drug which interferes with B cell expansion” here?
**A.** 7%

**Q.** What about the “SRI (SLE responder index) response rate above placebo” value (SLE patients [6]; 10 mg/kg) of the same molecule?
**A.** 14%
